Source: PubChem BioAssay AID602343 (The Scripps Research Institute Molecular Screening Center, 2012)

Molecular target: Monoacylglycerol lipase ABHD6 (Mus musculus) (UniProt Q8R2Y0)
Experiment: brain ABHD6 inhibition after oral dosing, late-stage follow-up, in vivo study for DAGLb inhibitor project, gel-based competitive ABPP, fluorescence, mouse, set 2 (AID 602343)
Details: stronger effect = higher value
Summary of the method: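 Assay system: mouse brain membrane ABHD6, in vivo dosing; also added: HT-01 BODIPY activity-based probe, 1 µM final; timing: Brains taken 4 h post-dose, probe labeling 30 min at 37 °C; signal: in-gel fluorescence band density; benchmarks: vehicle high, gel background low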

[1] = dose or concentration not given here
[2] = measured here: inhibition at 1 mg/kg p.o.
[3] = measured here: inhibition at 5 mg/kg p.o.

Sequence of Monoacylglycerol lipase ABHD6 (Mus musculus) (Q8R2Y0 whole entry, looked up): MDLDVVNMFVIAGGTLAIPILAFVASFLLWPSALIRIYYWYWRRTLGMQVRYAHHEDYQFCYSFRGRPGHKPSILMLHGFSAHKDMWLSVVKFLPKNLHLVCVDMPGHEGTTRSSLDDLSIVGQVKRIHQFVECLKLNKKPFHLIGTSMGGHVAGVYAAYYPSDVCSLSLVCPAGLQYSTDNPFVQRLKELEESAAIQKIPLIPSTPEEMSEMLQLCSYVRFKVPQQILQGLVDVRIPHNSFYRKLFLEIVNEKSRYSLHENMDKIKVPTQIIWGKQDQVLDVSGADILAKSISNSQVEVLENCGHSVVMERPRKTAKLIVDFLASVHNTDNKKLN

SMILES: O=C(N1CCCCC1Cc1ccccc1)n1cc(-c2ccc(-c3ccccc3)cc2)nn1 (centres undefined)
- inhibition [1]: 100%
- inhibition [2]: 0%
- inhibition [3]: 99%

SMILES: COc1ccccc1-c1ccc(-c2cn(C(=O)N3CCCCC3Cc3ccccc3)nn2)cc1 (centres undefined)
- inhibition [1]: 99%
- inhibition [2]: 30%
- inhibition [3]: 95%

SMILES: COc1ccc(-c2ccc(-c3cn(C(=O)N4CCCCC4c4ccccc4)nn3)cc2)cc1 (centres undefined)
- inhibition [1]: 99%
- inhibition [2]: 55%
- inhibition [3]: 55%
